In ChEMBL document CHEMBL1157909, “Targeting multiple chorismate-utilizing enzymes with a single inhibitor: validation of a three-stage design” (J Med Chem, 2010):
Activity calls are given as the source filed them. The rule behind the calls is not given here.

Columns and labels:
[1] = biological target: T1, Anthranilate synthase component 1 (Salmonella typhimurium (strain LT2 / SGSC1412 / ATCC 700720)) (UniProt P00898); assay: Mixed-type inhibition of Salmonella Typhimurium anthranilate synthase trpE expressed in Escherichia coli BL21(DE3) using chorismate as substrate by double reciprocal plot; settings: Salmonella enterica subsp. enterica serovar Typhimurium
T1 sequence (whole entry): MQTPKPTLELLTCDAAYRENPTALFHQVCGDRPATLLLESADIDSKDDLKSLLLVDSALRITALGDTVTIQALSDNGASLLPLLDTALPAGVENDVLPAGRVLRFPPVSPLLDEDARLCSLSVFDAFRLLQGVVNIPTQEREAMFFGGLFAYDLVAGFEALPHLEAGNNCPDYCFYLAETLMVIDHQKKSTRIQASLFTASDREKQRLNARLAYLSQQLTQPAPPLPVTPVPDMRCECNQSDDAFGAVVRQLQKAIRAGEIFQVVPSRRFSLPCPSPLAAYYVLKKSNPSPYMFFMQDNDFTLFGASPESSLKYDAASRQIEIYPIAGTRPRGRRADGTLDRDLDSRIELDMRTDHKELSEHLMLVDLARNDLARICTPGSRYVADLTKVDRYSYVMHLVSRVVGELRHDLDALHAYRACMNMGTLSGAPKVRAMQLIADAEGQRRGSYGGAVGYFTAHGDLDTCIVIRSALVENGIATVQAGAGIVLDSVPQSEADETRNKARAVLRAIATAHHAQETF
Summary of the method: (§1)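 S. typhimurium anthranilate synthase partial complex (TrpE2TrpG2), 2.2 nM, in a fluorescence assay read at 390 nm emission, 313 nm excitation, 25 °C. Buffer: 100 mM phosphate pH 7.0, 20 mM L-glutamine, 5 mM MgCl2 (saturating). Reactions were started with enzyme. Inhibitor ranged 10 μM–8 mM; chorismate ranged 0.5–5 KM. Ki versus chorismate came from initial rates.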

[2] = biological target: T2, Anthranilate synthase component 1 (Salmonella typhimurium (strain LT2 / SGSC1412 / ATCC 700720), UniProt P00898); assay: Inhibition of Salmonella Typhimurium anthranilate synthase trpE:trpD […] coexpressing stop codon in trpD gene for encoding aminotransferase activity by spectrophotometry for enzyme-inhibitor complex; parameters: species or system Salmonella enterica subsp. enterica serovar Typhimurium
T2 sequence (P00898 whole entry): T1 sequence (whole entry)

[3] = biological target: Aminodeoxychorismate synthase component 1 PabB (Escherichia coli K-12) (UniProt P05041); assay: Competitive inhibition of Escherichia coli K12 ADCS by double reciprocal plot in presence of cofactor Mg2+
Chain of Aminodeoxychorismate synthase component 1 PabB (Escherichia coli K-12) (P05041 whole entry, looked up): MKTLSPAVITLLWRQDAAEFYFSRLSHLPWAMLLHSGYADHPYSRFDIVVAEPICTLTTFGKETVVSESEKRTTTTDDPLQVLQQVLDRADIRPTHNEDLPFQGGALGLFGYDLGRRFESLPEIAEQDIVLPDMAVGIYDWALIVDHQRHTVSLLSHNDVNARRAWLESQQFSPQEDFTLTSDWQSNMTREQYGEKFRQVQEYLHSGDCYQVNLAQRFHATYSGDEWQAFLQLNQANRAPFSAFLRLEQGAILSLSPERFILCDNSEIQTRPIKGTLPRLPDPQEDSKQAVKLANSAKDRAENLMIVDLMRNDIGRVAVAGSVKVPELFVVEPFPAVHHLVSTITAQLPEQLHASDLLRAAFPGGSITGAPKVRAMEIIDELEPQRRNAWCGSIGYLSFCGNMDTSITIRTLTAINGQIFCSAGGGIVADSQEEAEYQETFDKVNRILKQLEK

[4] = biological target: Aminodeoxychorismate synthase component 1 PabB (Escherichia coli K-12) (UniProt P05041); assay: Competitive inhibition of Escherichia coli K12 ADCS using chorismate as substrate by double reciprocal plot
[5] = biological target: T3, Isochorismate synthase EntC (Escherichia coli K-12) (UniProt P0AEJ2); assay: Competitive inhibition of Escherichia coli K12 IS expressed in Escherichia coli BL21(DE3) using chorismate as substrate by double reciprocal plot
T3 sequence (whole entry): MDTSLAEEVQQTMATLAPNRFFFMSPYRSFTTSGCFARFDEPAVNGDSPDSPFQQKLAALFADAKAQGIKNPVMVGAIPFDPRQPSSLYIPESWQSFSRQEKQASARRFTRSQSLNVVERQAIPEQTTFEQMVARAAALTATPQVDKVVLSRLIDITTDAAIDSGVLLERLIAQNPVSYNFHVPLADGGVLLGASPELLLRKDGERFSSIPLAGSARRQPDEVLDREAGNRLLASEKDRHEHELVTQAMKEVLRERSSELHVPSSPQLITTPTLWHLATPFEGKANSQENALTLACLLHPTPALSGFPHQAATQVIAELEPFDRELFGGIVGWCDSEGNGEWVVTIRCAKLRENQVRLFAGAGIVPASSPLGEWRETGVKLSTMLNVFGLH
Summary of the method: (§2)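 Isochorismate synthase EntC (His-tagged, pET28a, BL21(DE3)) at 75 nM, coupled to excess EntB (2 μM) and 2 units LDH. Read-out was NADH oxidation at 340 nm, 25 °C. Buffer: 50 mM triethanolamine pH 7.8, 1 mM MgCl2 (saturating), 100 μM NADH. Inhibitor ranged 10 μM–8 mM; chorismate ranged 0.5–5 KM. Ki versus chorismate came from initial rates.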

[6] = biological target: Anthranilate synthase component 1 (Salmonella typhimurium (strain LT2 / SGSC1412 / ATCC 700720), UniProt P00898); assay: Inhibition of Salmonella Typhimurium anthranilate synthase trpE:trpD […] coexpressing stop codon in trpD gene for encoding aminotransferase activity by spectrophotometry for enzyme-substrate-inhibitor complex; parameters: species or system Salmonella enterica subsp. enterica serovar Typhimurium
[7] = biological target: T4, Isochorismate synthase EntC (Escherichia coli K-12, UniProt P0AEJ2); assay: Inhibition of Escherichia coli K12 IS expressed in Escherichia coli BL21(DE3) by spectrophotometry; summary of the method: as §2
T4 sequence (P0AEJ2 whole entry): T3 sequence (whole entry)

[8] = biological target: T1, Anthranilate synthase component 1 (Salmonella typhimurium (strain LT2 / SGSC1412 / ATCC 700720)); assay: Competitive inhibition of Salmonella Typhimurium anthranilate synthase trpE expressed in Escherichia coli BL21(DE3) by double reciprocal plot in presence of cofactor Mg2+; settings: Salmonella enterica subsp. enterica serovar Typhimurium
[9] = biological target: T3, Isochorismate synthase EntC (Escherichia coli K-12); assay: Noncompetitive inhibition of Escherichia coli K12 IS expressed in Escherichia coli BL21(DE3) by double reciprocal plot in presence of cofactor Mg2+
Summary of the method: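 IS (75 nM) in an EntB/LDH coupled assay, with NADH loss read at 340 nm, 25 °C. Buffer: 50 mM triethanolamine pH 7.8, 100 μM NADH. Chorismate was held saturating at 200 μM while Mg2+ was varied 5–500 μM. Inhibitor ranged 10 μM–8 mM; the inhibition pattern came from initial rates.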

[10] = biological target: Aminodeoxychorismate synthase component 1 PabB (Escherichia coli K-12) (UniProt P05041); assay: Noncompetitive inhibition of Escherichia coli K12 ADCS by double reciprocal plot in presence of cofactor Mg2+
[11] = biological target: T1, Anthranilate synthase component 1 (Salmonella typhimurium (strain LT2 / SGSC1412 / ATCC 700720)); assay: Noncompetitive inhibition of Salmonella Typhimurium anthranilate synthase trpE expressed in Escherichia coli BL21(DE3) using chorismate as substrate by double reciprocal plot; settings: Salmonella enterica subsp. enterica serovar Typhimurium; summary of the method: as §1
[12] = biological target: Aminodeoxychorismate synthase component 1 PabB (Escherichia coli K-12) (UniProt P05041); assay: Noncompetitive inhibition of Escherichia coli K12 ADCS using chorismate as substrate by double reciprocal plot

| Activity [10] | Activity [11] | Activity [12] | Compound | Activity [1] | Ki [2] | Activity [3] | Activity [4] | Activity [5] | Ki [6] | Ki [7] | Activity [8] | Activity [9] |
| --- | --- | --- | --- | --- | --- | --- | --- | --- | --- | --- | --- | --- |
| – | – | – | CC(C(=O)N[C@@H](CCCNC(=O)c1cccc(OCC(=O)O)c1)C(=O)NCCc1cccc2c1oc1c(CCC(N)=O)cccc12)c1ccc([N+](=O)[O-])cc1 (stereo not given in full) | Active | 250 µM | Active | Active | Active | 110 µM | 190 µM | Active | Active |
| – | – | – | NC(=O)c1cccc(OCC(=O)O)c1 | Active | 760 µM | Active | Active | Active | 2600 µM | 2600 µM | Active | Active |
| Active | Active | Active | Cc1ccc(C(=O)N[C@@H](C)C(=O)N[C@@H](Cc2cccc(Cl)c2)C(N)=O)c([N+](=O)[O-])c1O | – | 200 µM | – | – | Active | – | 500 µM | – | Active |
| – | – | – | Cc1ccc(C(=O)N[C@@H](CCCCNC(=O)c2cccc(OCC(=O)O)c2)C(=O)N[C@@H](Cc2cccc(Cl)c2)C(N)=O)c([N+](=O)[O-])c1O | Active | 20 µM | Active | Active | Active | 54 µM | 210 µM | Active | Active |
| – | – | – | Cc1ccc(C(=O)N[C@@H](CCCNC(=O)c2cccc(OCC(=O)O)c2)C(=O)N[C@@H](Cc2cccc(Cl)c2)C(N)=O)c([N+](=O)[O-])c1O | – | 41 µM | – | Active | Active | – | 360 µM | Active | Active |
| – | – | – | NC(=O)C1(NC(=O)[C@H](CCCNC(=O)c2cccc(OCC(=O)O)c2)NC(=O)c2ncccc2C(=O)c2ccccc2)CCCCC1 | Active | 490 µM | Active | Active | Active | 1080 µM | 430 µM | Active | Active |
| – | – | – | NC(=O)C1(NC(=O)[C@H](CCCNC(=O)c2cccc(OCC(=O)O)c2)NC(=O)c2ccc(Oc3ccccc3)cc2)CCS(=O)(=O)CC1 | Active | 570 µM | Active | Active | Active | 1020 µM | 170 µM | Active | Active |
| Active | – | Active | Cc1ccc(C(=O)N[C@@H](CCCCN)C(=O)N[C@@H](Cc2cccc(Cl)c2)C(N)=O)c([N+](=O)[O-])c1O | – | 110 µM | – | – | Active | – | 790 µM | – | Active |
| – | – | – | Cc1ccc(C(=O)N[C@@H](CSCCCNC(=O)c2cccc(OCC(=O)O)c2)C(=O)N[C@@H](Cc2cccc(Cl)c2)C(N)=O)c([N+](=O)[O-])c1O | Active | 96 µM | Active | Active | Active | – | 150 µM | Active | Active |
| – | – | – | O=C(O)COc1cccc(C(=O)O)c1 | Active | 210 µM | Active | Active | Active | 550 µM | 1300 µM | Active | Active |
| – | – | – | Cc1ccc(C(=O)N[C@@H](CCCNC(=O)c2cccc(OCC(=O)O)c2)C(=O)N[C@@H](Cc2ccc(C#N)cc2)C(N)=O)c([N+](=O)[O-])c1O | Active | 28 µM | Active | Active | Active | 81 µM | 260 µM | Active | Active |
